Screens (PubChem)
STAT1 activator: STAT1 signaling activation | activation (% of control), % at 5.5 µM | AID 932 | 200,000 compounds, 2.6% hits | NIH 3T3 STAT1-luciferase reporter, IFN-gamma, luminescence; 100% = IFN-gamma alone, no compound;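 active = activation above the screen-wide mean activation plus 3 SD, cut at about 130% in these data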;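 also: raw ratio to IFN-gamma control signal so 100% means no change and 0% no light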
APP 5'UTR act: activates APP 5'UTR luciferase reporter; activation, % at 2 µM; 190,000 compounds, 1% hits; AID 1276; SH-SY5Y APP 5'UTR luciferase reporter, luminescence; zero percent = DMSO vehicle wells;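 active = activation above a set limit, based on mean plus 3 SD of controls, cut at about 140% in these data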
FLuc stim CS: firefly luciferase counter-screen for stimulation assays; ATPlite luciferase biochemical, luminescence, 10 min; 0 = ATP-free wells, 1 = DMSO control; activation factor at 10 µM; 200,000 tested, under 10 active; AID 1027;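 active = luciferase activation factor, scaled between plate controls, of at least 2 with compound at 10 µM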
Target sequence (P08659 whole entry, looked up): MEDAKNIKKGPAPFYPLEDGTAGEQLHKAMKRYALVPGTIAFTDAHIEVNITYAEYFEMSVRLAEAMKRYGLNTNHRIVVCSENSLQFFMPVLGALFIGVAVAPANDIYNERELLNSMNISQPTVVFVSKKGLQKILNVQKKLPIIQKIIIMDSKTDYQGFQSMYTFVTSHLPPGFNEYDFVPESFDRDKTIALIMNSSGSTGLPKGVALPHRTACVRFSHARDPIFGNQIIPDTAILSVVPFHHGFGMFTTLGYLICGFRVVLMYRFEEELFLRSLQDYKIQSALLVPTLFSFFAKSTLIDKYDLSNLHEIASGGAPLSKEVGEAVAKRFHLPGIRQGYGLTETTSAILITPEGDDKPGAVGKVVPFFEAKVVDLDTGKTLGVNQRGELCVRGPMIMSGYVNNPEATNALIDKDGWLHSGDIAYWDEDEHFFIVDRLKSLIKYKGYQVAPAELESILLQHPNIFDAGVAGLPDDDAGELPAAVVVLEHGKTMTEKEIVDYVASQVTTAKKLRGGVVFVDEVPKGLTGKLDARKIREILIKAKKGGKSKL
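Assay system: Luciferase/luciferin reagent mix; Medium: PBS as buffer for the ATP substrate; Dosing: test compounds dosed from 2 mM stocks in 100% DMSO; Times: 10 min, room temperature; Signal: luminescence from luciferase reaction; Read-out: luciferase activation; Controls: No-ATP low control, compound-free enzyme-plus-ATP high control.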
APP transl inh: APP translation inhibition; SH-SY5Y APP 5'UTR-luciferase reporter, luminescence; inhibition, % at 2 µM; 190,000 compounds, 0.82% hits; AID 1285;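 active = inhibition above a set limit, derived from the sample mean plus 3 SD, cut at about 45% in these data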
FLuc inh counter: inhibits firefly luciferase, flagging false hits in luciferase inhibition screens. P08659. ATPLite firefly luciferase biochemical luminescence, 10 min. inhibition, % at 10 µM. 200,000 compounds, 1.5% hits;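 active = inhibition above about 50% when tested at 10 µM, limit read from the data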
NF-kB expr up: compounds increasing NF-kB expression in human neuronal cells; fold change at 12.5 µM; AID 1239; NF-kB reporter expression; hits give high values; 190,000 compounds, 1.6% hits; in the data active = fold change above about 3.3
Numbers without * were called inactive; . = no result shown. An excerpt weighted towards active compounds, which were near 4.8% of everything screened.

SMILES	STAT1 activator	APP 5'UTR act	FLuc stim CS	APP transl inh	FLuc inh counter	NF-kB expr up
CN(C)S(=O)(=O)c1cc(NC2CC(=O)N(c3ccc(F)cc3)C2=O)ccc1Cl (stereo not given)	104	-8	1	8	-3	1.1
O=C(CCNC(=O)Cn1ccc2ccccc2c1=O)NCCc1ccccc1Cl	105	-5	1	5	4	1.4
O=C(CSc1ccc2ccccc2c1)Nc1nc2ccccc2[nH]1	96	10	1.1	-10	-6	1.1
CCn1cc(/C=C/C(=O)c2ccc(O)cc2)c(C)n1	117	73	0.1	-73	90*	3.6*
C/C=C1\C(OC2OC(CO)C(O)C(O)C2O)OC=C(C(=O)OC)C1CC(=O)OCC1C(C)C(OC(=O)CC2C(C(=O)OC)=COC(OC3OC(CO)C(O)C(O)C3O)/C2=C\C)CC1C(CO)CO (stereo not given)	102	5	1	-5	-3	1.1
COc1ccc(CNC(=O)CS(=O)CC(=O)O)cc1OC (stereo not given)	103	-23	1	23	2	1.1
CCCCOC(=O)Nc1nnc(Cc2ccc(Cl)cc2)s1	102	5	1	-5	-4	1.3
O=C(COc1ccccc1)Nc1nccs1	122	128	0.6	-128	44	3.2
Cc1csc(C(C#N)C(=O)c2cc3ccccc3o2)n1 (stereo not given)	117	40	0.1	-40	88*	1.9
N/C(=N\OC(=O)c1ccccc1[N+](=O)[O-])c1cccnc1	110	41	0.6	-41	37	1.6
Cc1cc(/C=C2\SC(N)=NC2=O)c(C)n1-c1ccccc1	128	.	0.2	.	83*	1.4
COc1cc(OC)cc(C(=O)Nn2c(C)nc3ccccc3c2=O)c1	101	-1	1	2	-4	0.49
O=C(COc1ccccc1)Nc1nc2ccccc2[nH]1	129*	56	0.5	-56	48	2.6
CC(/C=N/NC(=O)Cn1nccc1C)=C\c1ccc(C(C)C)cc1	129*	11	1	-10	-3	1.1
CN(C)S(=O)(=O)c1ccc(NC(=O)c2cc3ccccc3o2)cc1	122	33	1	-34	-2	1.3
COc1ccc(OC)c(NS(=O)(=O)c2ccc3c(c2)CCC(=O)N3)c1	102	0	1.1	0	-7	1.2
COc1ccc(/C=N/Nc2nc3ccccc3o2)cc1O	118	137*	0.3	-137	66*	8.6*
O=C(/C=C/c1ccc(Br)cc1)NC(=O)c1ccccc1O	96	95	0.1	-95	91*	3.9*
Cc1cc(C(=O)N/N=C/c2ccc[nH]2)n[nH]1	102	-5	1	5	3	4.4*
O=C(Nc1ccc(-c2nc3ccccc3[nH]2)cc1)C1CCCO1 (stereo not given)	87	180*	0.1	-180	90*	4.6*
S=c1[nH]ncn1-c1ccccn1	101	38	1	-38	-4	0.78
CN(C)CC(C)(C)CNC(C(=O)Nc1ccc(Cl)cc1C(F)(F)F)c1ccccc1 (stereo not given)	95	-6	1	6	-4	1.1
CCN(CC)S(=O)(=O)c1ccc(N=Nc2c(C)[nH]n(C(N)=S)c2=O)cc1	116	22	0.6	-22	38	1.7
COc1ccc(C2=NN3C(C2)c2ccccc2OC32C(=O)N(C)c3ccccc32)cc1 (stereo not given)	82	187*	1	-187	-1	6*
O=C(c1cc(-c2ccccc2)on1)N1CCCC1	132*	61	0.5	-61	46	4.1*
SMILES	STAT1 activator	APP 5'UTR act	FLuc stim CS	APP transl inh	FLuc inh counter	NF-kB expr up
CCn1c(=O)cc(OCC(=O)N2CCN(c3ccc(F)cc3)CC2)c2ccccc21	93	-5	1.1	5	-5	0.91
CNC(=O)C(Sc1ccccc1)c1ccccc1 (stereo not given)	97	-37	1	49*	-3	1.2
O=C(Nc1ccc2c(c1)OCO2)c1cccs1	122	62	0.6	-62	36	3.4*
Cc1ccc(C(=O)Nc2ccc3c(c2)OCO3)cc1	82	142*	0.1	-142	88*	4.9*
COCCNC(=O)c1ccc(-n2c(SCc3ccncc3)nc3ccccc3c2=O)cc1	94	16	1	-16	-4	1.2
Cc1cc(C)cc(NC(=S)N=Nc2c(O)n(C)c3ccc(S(=O)(=O)N4CCOCC4)cc23)c1	108	-38	1.1	38	-7	1
O=C(NCCOc1ccccc1Cl)c1ncn[nH]1	94	-5	1	5	-2	0.91
Cc1ccc2cc(C#N)c(SCc3nnc(-c4ccccc4[N+](=O)[O-])o3)nc2c1	96	28	1	-28	-2	4.7*
